These results are taken from ChEMBL document CHEMBL4425113, “Chromenopyrazole, a Versatile Cannabinoid Scaffold with in Vivo Activity in a Model of Multiple Sclerosis” (J Med Chem, 2016).

The source made the active and inactive calls. The calls are words filed in the database; no cut-off is given here.

For data set [1], the target named is T1, Cannabinoid receptor 1 (Homo sapiens, UniProt P21554). The data set can be described thus: biochemical. Format: cell-based, HEK293.
Data set [2] concerns the target T2, Cannabinoid receptor 2 (Homo sapiens, UniProt P34972). Description: Displacement of [3H]-CP55940 from human CB2 receptor expressed in HEK293 cell membranes after 90 mins by liquid scintillation counting method.
The species named for data set [3] is Homo sapiens. Description: Selectivity ratio of Ki for human CB2 receptor to Ki for human CB1 receptor.
Data set [4] is described as follows: Binding affinity to PDEA modified AGP (unknown origin) at 40 uM by surface plasmon resonance method. Format: ADME. Particulars: human, isolated protein. (In general: SPR reads the build-up and loss of mass on a sensor chip optically.)
The species entered for data set [5] is Homo sapiens. Description: Selectivity ratio of Ki for human CB1 receptor to Ki for human CB2 receptor. In a few lines: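 Membranes from cells transfected with hCB1 (8 μg/well; Tris 50 mM, MgCl2 5 mM, EDTA 2.5 mM, BSA 0.5 mg/mL, pH 7.4) or hCB2 (4 μg/well; EGTA 2.5 mM, BSA 1 mg/mL, pH 7.5); [3H]CP55940, 90 min at 30 °C. […] Nonspecific binding 10 μM WIN55212-2; GF/C filtration, scintillation; ≥3 experiments in triplicate.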

In data set [6] the target is T2, Cannabinoid receptor 2. Description: Agonist activity at human CB2 receptor expressed in HEK293 cell membranes assessed as inhibition of forskolin-stimulated cAMP accumulation after 60 mins by HTRF assay. Format: functional, cell-based.
Data set [7] concerns the target T2, Cannabinoid receptor 2. The data set can be described thus: Partial agonist activity at human CB2 receptor expressed in HEK293 cell membranes assessed as inhibition of forskolin-stimulated cAMP accumulation at 200 nM after 60 mins by HTRF assay. Type of data set: functional, cell-based. In a few lines:
(§1)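 HEK293 cells stably expressing hCB2, 5.000 cells/well, forskolin-stimulated; Lance-Ultra TR-FRET cAMP kit, 60 min room temperature with HTRF reagents; 665/620 nm ratio converted to cAMP via standard curve; forskolin level set to 100%.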

In data set [8] the target is T2, Cannabinoid receptor 2. Description: Partial agonist activity at human CB2 receptor expressed in HEK293 cell membranes assessed as inhibition of forskolin-stimulated cAMP accumulation at 1 uM after 60 mins by HTRF assay. Format: functional, cell-based. In a few lines:
as §1

Data set [9] concerns the target T2, Cannabinoid receptor 2. Description: Agonist activity at human CB2 receptor expressed in HEK293 cell membranes assessed as inhibition of forskolin-stimulated cAMP accumulation at 1 uM after 60 mins by HTRF assay. Type of data set: functional, cell-based. In a few lines:
as §1

The target of data set [10] is T2, Cannabinoid receptor 2. The data set can be described thus: Agonist activity at human CB2 receptor expressed in HEK293 cell membranes assessed as induction of [35S]-GTPgammaS binding after 60 mins by liquid scintillation spectrometric method. Type of data set: functional. A general note: Binding of GTPγS marks nucleotide exchange on a G protein.
Data set [11] has as its target T2, Cannabinoid receptor 2. The data set can be described thus: Agonist activity at human CB2 receptor expressed in HEK293 cell membranes assessed as inhibition of forskolin-stimulated cAMP accumulation at 200 nM after 60 mins by HTRF assay. Type of data set: functional, cell-based. In a few lines:
as §1

For data set [12], the target named is T1, Cannabinoid receptor 1. Description: Agonist activity at human CB1 receptor expressed in HEK293 cell membranes assessed as induction of [35S]-GTPgammaS binding after 60 mins by liquid scintillation spectrometric method. Format: functional.

T1 sequence (P21554 whole entry): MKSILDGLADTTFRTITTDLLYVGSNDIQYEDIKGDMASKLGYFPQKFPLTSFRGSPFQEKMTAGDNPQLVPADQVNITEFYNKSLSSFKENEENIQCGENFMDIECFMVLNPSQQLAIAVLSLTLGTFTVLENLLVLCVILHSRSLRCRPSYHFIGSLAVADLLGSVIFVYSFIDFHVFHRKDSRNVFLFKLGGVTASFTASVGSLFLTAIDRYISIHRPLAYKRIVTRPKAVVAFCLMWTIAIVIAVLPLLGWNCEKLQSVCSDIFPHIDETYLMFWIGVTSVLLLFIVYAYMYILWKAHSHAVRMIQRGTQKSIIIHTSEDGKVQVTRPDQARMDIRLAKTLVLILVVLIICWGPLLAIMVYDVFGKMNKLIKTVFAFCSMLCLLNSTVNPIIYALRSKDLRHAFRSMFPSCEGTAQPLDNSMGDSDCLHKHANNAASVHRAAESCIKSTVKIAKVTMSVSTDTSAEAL
T2 sequence (P34972 whole entry): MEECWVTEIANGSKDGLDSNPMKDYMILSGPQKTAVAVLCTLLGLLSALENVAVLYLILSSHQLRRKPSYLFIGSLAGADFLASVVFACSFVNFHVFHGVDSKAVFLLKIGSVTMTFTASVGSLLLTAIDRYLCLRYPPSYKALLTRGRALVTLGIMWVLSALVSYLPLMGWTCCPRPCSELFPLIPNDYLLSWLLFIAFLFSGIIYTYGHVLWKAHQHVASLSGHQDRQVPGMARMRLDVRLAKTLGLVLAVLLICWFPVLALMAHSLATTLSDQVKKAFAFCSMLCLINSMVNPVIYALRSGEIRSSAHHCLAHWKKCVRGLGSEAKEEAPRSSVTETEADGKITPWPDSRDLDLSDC

For `CCCCCCC(C)(C)c1cc(OC)c2c(c1)OC(C)(C)c1cnn(-c3ccc(Cl)c(Cl)c3)c1-2`, the inhibition constant (Ki) on Cannabinoid receptor 1 [1] was determined as 2320 nM; on Cannabinoid receptor 2 [2], 2260 nM.
On to `CCCCCCC(C)(C)c1cc(OCc2ccccc2)c2c(c1)OC(C)(C)c1cnn(-c3ccc(Cl)cc3Cl)c1-2`, for which the Ki on Cannabinoid receptor 1 [1] and on Cannabinoid receptor 2 [2] was greater than 40000 nM each time.
With `CCCCCCC(C)(C)c1cc(O)c2c(c1)OC(C)(C)c1cnn(CC)c1-2`, in the data set listed under Homo sapiens [3], the Ratio Ki is greater than 8000. Further, affinity at Cannabinoid receptor 1 [1] (hek293) was put at a Ki of 4.5 nM.
Consider `CCCCCCC(C)(C)c1cc(OCCCO)c2c(c1)OC(C)(C)c1cnn(-c3ccc(Cl)cc3Cl)c1-2`, for which the Ki on Cannabinoid receptor 1 [1] and on Cannabinoid receptor 2 [2] was greater than 40000 nM each time.
As to `CCCCCCC(C)(C)c1cc(O)c2c(c1)OC(C)(C)c1cnn(C3CCCCC3)c1-2`, in data set [4], the PB entry was “Active”. For the same compound, the Ki came out at 1140 nM at Cannabinoid receptor 1 [1] and 53.7 nM at Cannabinoid receptor 2 [2]. The Ratio Ki in the data set filed under Homo sapiens [5] came out at 21.5.
Turning to `CCCCC/C=C\C/C=C\C/C=C\C/C=C\CCCC(=O)OC(CO)CO` [2-ARACHIDONOYLGLYCEROL], the PB result in [4] is given as “Active”.
Regarding `CCCC(C)(C)c1ccc2c(c1)OC(C)(C)[C@@H]1CC=C(C)C[C@@H]21`, at Cannabinoid receptor 2 [6], the Emax was found to be 98% and the IC50 came out at 81.8 nM.
For the compound `CCCCCCC(C)(C)c1cc(OCC)c2c(c1)OC(C)(C)c1cnn(-c3ccc(Cl)c(Cl)c3)c1-2`, the Ki at Cannabinoid receptor 1 [1] is greater than 40000 nM; at Cannabinoid receptor 2 [2], 3540 nM. In addition, the Ratio Ki in the data set listed under Homo sapiens [5] was greater than 11.3.
With `CCCCCCC(C)(C)c1cc(OC)c2c(c1)OC(C)(C)c1cn(CC)nc1-2`, the inhibition result on Cannabinoid receptor 2 [7] and on Cannabinoid receptor 2 [8] was “Active” in each case. For the same compound, the PB result in data set [4] is on record as “Active”. The Ki worked out at 2930 nM on Cannabinoid receptor 1 [1] and 92.6 nM on Cannabinoid receptor 2 [2]. In addition, the Ratio Ki in the data set listed under Homo sapiens [5] was found to be 31.8.
For `CCCCCCC(C)(C)c1cc(OCc2ccccc2)c2c(c1)OC(C)(C)c1cn(CC)nc1-2`, the Ki at Cannabinoid receptor 1 [1] came out at 671 nM; at Cannabinoid receptor 2 [2], 212 nM. Besides, the Ratio Ki in the data set filed under Homo sapiens [5] is 3.1.
As to `CCCCCCC(C)(C)c1cc(O)c2c(c1)OC(C)(C)c1cnn(-c3ccc(Cl)c(Cl)c3)c1-2`, the Ki on Cannabinoid receptor 1 [1] (hek293) came out at 514 nM; on Cannabinoid receptor 2 [2] (hek293), 270 nM. For the same compound, in the data set filed under Homo sapiens [5], the Ratio Ki was 1.9.
Consider `CCCCCCC(C)(C)c1cc(O)c2c(c1)OC(C)(C)c1cn(C)nc1-2`, for which the Ratio Ki in the data set filed under Homo sapiens [3] was greater than 2500. Moreover, the Ki at Cannabinoid receptor 1 [1] (hek293) worked out at 14.2 nM.
In the case of `CCCCCCC(C)(C)c1cc(O)c2c(c1)OC(C)(C)c1cnn(CCO)c1-2`, the Ratio Ki in the data set filed under Homo sapiens [3] stood at 19.1. For the same compound, the Ki on Cannabinoid receptor 1 [1] came out at 19.1 nM; on Cannabinoid receptor 2 [2] it was 366 nM.
As for `CCCCCCC(C)(C)c1cc(O)c2c(c1)OC(C)(C)c1cnn(-c3cc(F)cc(F)c3)c1-2`, the Ki on Cannabinoid receptor 1 [1] and on Cannabinoid receptor 2 [2] was greater than 40000 nM each time.
Take `CCCCCCC(C)(C)c1cc(OCCCO)c2c(c1)OC(C)(C)c1cn[nH]c1-2`: the inhibition entry at Cannabinoid receptor 2 [7] and on Cannabinoid receptor 2 [8] was “Active” in each case. In addition, in data set [4], the PB result was “Active”. Besides, the inhibition constant (Ki) on Cannabinoid receptor 1 [1] amounted to 450 nM; at Cannabinoid receptor 2 [2], 26 nM. Also, in the data set listed under Homo sapiens [5], the Ratio Ki was found to be 17.3.
`CCCCCCC(C)(C)c1cc2c(c3c1CCCO3)-c1c(cnn1CC)C(C)(C)O2`: the PB result in data set [4] is recorded as “Active”. Further, the inhibition constant Ki on Cannabinoid receptor 1 [1] was greater than 10000 nM; on Cannabinoid receptor 2 [2], 564 nM. In the data set listed under Homo sapiens [5], the Ratio Ki was greater than 17.7.
Turning to `CCCCCCC(C)(C)c1cc(OCCCO)c2c(c1)OC(C)(C)c1cnoc1-2`, the Emax at Cannabinoid receptor 2 [6] was 91%; on Cannabinoid receptor 2 [10] it was 96%. Moreover, the IC50 at Cannabinoid receptor 2 [6] was found to be 14 nM. Also, the Ki at Cannabinoid receptor 1 [1] turned out to be 333 nM; on Cannabinoid receptor 2 [2] it was 65.5 nM. Besides, the inhibition result at Cannabinoid receptor 2 [9] and at Cannabinoid receptor 2 [11] was “Active” in each case. The Ratio Ki in the data set filed under Homo sapiens [5] came out at 5.1.
Take `CCCCCCC(C)(C)c1cc(OCCCBr)c2c(c1)OC(C)(C)c1cn(CC)nc1-2`: the Ki on Cannabinoid receptor 1 [1] is 657 nM; at Cannabinoid receptor 2 [2] it was 87.1 nM. In the data set listed under Homo sapiens [5], the Ratio Ki came to 7.5.
On to `CCCCCCC(C)(C)c1cc(OCCCBr)c2c(c1)OC(C)(C)c1cn(C)nc1-2`, for which the inhibition result on Cannabinoid receptor 2 [7] and at Cannabinoid receptor 2 [8] was “Active” throughout. For the same compound, the PB entry in data set [4] was “Active”. Besides, the Ki at Cannabinoid receptor 1 [1] was 1480 nM; at Cannabinoid receptor 2 [2], 77.3 nM. Moreover, in the data set listed under Homo sapiens [5], the Ratio Ki was determined as 19.1.
On to `CCCCCCC(C)(C)c1cc(O)c2c(c1)OC(C)(C)c1cn(CCO)nc1-2`, for which the 50% effective concentration (EC50) on Cannabinoid receptor 1 [12] turned out to be 299 nM. Also, the Ki at Cannabinoid receptor 1 [1] amounted to 54.4 nM; on Cannabinoid receptor 2 [2], 39.6 nM. The Ratio Ki in the data set filed under Homo sapiens [5] is 1.4.

One may read the Ki as a measure of affinity in units of concentration, obtained from inhibition or displacement. A low value points to higher affinity. For orientation: Emax means the greatest response seen or fitted, relative to the assay's reference. By IC50 is commonly meant the concentration that gives 50% inhibition. By EC50 is commonly meant the concentration needed to bring the measured effect to its halfway point.
